Experimental data reported in PMC4142700 (The Prostate, 2010).
Several values for one entry are separate records, joined by “and”; a condition that tells them apart may be missing. Equal values may be shown once. Entries after “also recorded” stand apart in the source; their conditions may differ.

How the values were obtained:
[1] = test system: p62; assay: p62 protein in peripheral blood mononuclear cells by Western blot; type: in vivo, patients; conditions: PBMCs, immunoblot, normalized to α-tubulin
Method in brief: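 PBMCs were collected from six patients at baseline, 4 hr and 24 hr. Extracts were prepared in Laemmli buffer, resolved by SDS–PAGE and transferred to PVDF. Blots were probed for p62 and α-tubulin, then detected with HRP secondary antibody and ECL. Scanned bands were quantified by optical density, and p62 was normalized to α-tubulin.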

[2] = type: in vivo, patients
[3] = test system: FDG uptake; assay: FDG-PET imaging at baseline and day 2: effect of 2DG on FDG uptake; type: in vivo, patients
Method in brief: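 FDG-PET scans were taken at baseline, cycle 1 day 2 and cycle 2 day 15, with 2DG given orally on days 1–14 of 21-day cycles. FDG uptake was expressed as SUV at a selected tumor site divided by liver SUV, with liver serving as the control. Baseline and day 2 ratios were compared in nine patients.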

[4] = test system: prostate cancer cells; conditions: cited from earlier work
[5] = test system: castrate-resistant prostate cancer (CRPC); assay: Clinical outcome; type: in vivo, patients
Method in brief: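 Oral 2DG, aqueous solution formulated at 100 mg/ml in water, given daily on days 1–14 of 21-day cycles. Dose cohorts were 30, 45 and 60 mg/kg. Each dose was given 1 hr before breakfast, followed by a ~50 ml water rinse of the dosing container. Patients with CRPC were followed for PSA and radiographic disease status across cycles.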

[6] = Pharmacokinetics of 2DG in plasma; type: in vivo, patients
Method in brief: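 Blood samples (5 ml each) were drawn predose, hourly to 6 hr after oral 2DG on cycle 1 day 1, at 24 and 48 hr after cycle 1 day 1, and again on cycle 2 day 1. Plasma extracts were derivatized to 2-aminobenzoic acid derivatives, and 2DG was quantified by HPLC with fluorometric detection.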

[7] = cycle 1, 30 mg/kg/day oral, n = 3, mean ± SD
[8] = cycle 1, 45 mg/kg/day oral, n = 4, mean ± SD
[9] = cycle 1, 60 mg/kg/day oral, n = 4, mean ± SD
[10] = cycle 2, 30 mg/kg/day oral, n = 3, mean ± SD
[11] = cycle 2, 45 mg/kg/day oral, n = 4, mean ± SD
[12] = cycle 2, 60 mg/kg/day oral, n = 4, mean ± SD

For `O=CC[C@@H](O)[C@H](O)[C@H](O)CO` [2DG, 2-deoxyglucose], the “patients with a decrease in p62 level at 24 hr” value [1] was “Five of six”, the dose-limiting toxicity ([2]; human, in vivo, 60 mg/kg, 3 weeks) was “grade 3 asymptomatic QTc prolongation” and the “patients with grade 2 fatigue” value ([2]; in vivo) was “three”. The tolerability ([2]; in vivo, 45 mg/kg) was “well tolerated”, the QT interval ([2]; in vivo, 60 mg/kg) was “prolonged” and the “recommended phase II dose” value ([2]; oral, days 1–14 of a 21-day cycle) was 45 mg/kg. For the same compound, the “patients with decreased FDG uptake by day 2 of therapy” value ([3]; FDG-PET, dose level 2 or 3) was “Five of eight and five”, the “Day 2 SUV (ratio site/liver)” value ([3]; patient 5, lung, dose level 2, chest, baseline 6.3) was 11.6 and the “Day 2 SUV (ratio site/liver)” value ([3]; patient 6, cervical, dose level 2, mediastinum, baseline 4.3) was 2. The “Day 2 SUV (ratio site/liver)” value ([3]; patient 7, prostate, dose level 3, L1 vertebral body, baseline 1.2) was 1, the “Day 2 SUV (ratio site/liver)” value ([3]; patient 8, prostate, dose level 3, ischium, baseline 2.8) was 2.0 and the “Day 2 SUV (ratio site/liver)” value ([3]; patient 11, prostate, dose level 2, ilium, baseline 3.8) was 3. For the same compound, the “effect in prostate cancer cell lines” value ([4]; autophagy a mechanism of resistance) was “cytotoxic effect”, the “effect on prostate cancer cells” value ([4]; preclinical studies) was “cytotoxic” and the “cycles on study with radiographically stable disease” value ([5]; individual patients with CRPC) was 8 cycles and 12 cycles and 21 cycles. For the same compound, the “declines in PSA” value ([5]; seven patients with prostate cancer who completed study therapy) was “no declines”, the AUC [6, 7] was 821.2±236.2 μmol/Lhr and the Clearance [6, 7] was 232.0 ± 63.8 mL/h. The Cmax [6, 7] was 277 ± 18.6 µM, the AUC [6, 8] was 1107.7±213.3 μmol/Lhr and the Clearance [6, 8] was 243.3 ± 49.4 mL/h. For the same compound, the Cmax [6, 8] was 449 ± 168 µM, the AUC [6, 9] was 2086.2±743.2 μmol/Lhr and the Clearance [6, 9] was 185.0 ± 52.6 mL/h. It also gave an AUC [6, 10] of 751.3 ± 181.7 μmol/Lhr, a Clearance [6, 10] of 246.3 ± 56.6 mL/h and an AUC [6, 11] of 1087.1 ± 441.8 μmol/Lhr. It also gave a Clearance [6, 11] of 270.4 ± 126.4 mL/h, an AUC [6, 12] of 1226.9 ± 571.2 μmol/Lhr and a Clearance [6, 12] of 314.9 ± 108.7 mL/h. For the same compound, the “dose dependence of pharmacokinetics” value ([6]; dose levels 30, 45 and 60 mg/kg) was “linear pharmacokinetics; also recorded: linear with dose level”, the Cmax ([6]; human, plasma, po, 30 mg/kg, Cmax, dose level 30 mg/kg oral) was 45 µg/mL and the Cmax ([6]; human, plasma, po, 45 mg/kg, Cmax, dose level 45 mg/kg oral) was 73.7 µg/mL. The Cmax ([6]; human, plasma, po, 60 mg/kg, Cmax, dose level 60 mg/kg oral) was 122 µg/mL and the blood concentrations reached ([6]; single agent, highest concentrations reached in this study) was 700 µM.
